Test results reported in ChEMBL document CHEMBL1128483, “Peptide mimetics of thyrotropin-releasing hormone based on a cyclohexane framework: design, synthesis, and cognition-enhancing properties” (1995).

Columns and labels:
Assay type in all cases: functional
Mus musculus [1] = experiment: Activity was evaluated in C57BL/10 mice by Morris water Maze test and mean latency for TRH was reported at 0.1 mg/Kg i.p. dosage.
Procedure, shortened: (§1)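 Male C57BL/10 mice (17–21 g, housed 10 per group, food and water ad libitum). Drug in saline or 5% acacia, 10 mL/kg, given ip 30 min before the first of four trials to find a hidden submerged platform. Score was each mouse's mean total latency over the four trials; group mean ± SEM. Vehicle group included. Analysis: one-way ANOVA, then Dunnett t-test versus vehicle, p < 0.05.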

Mus musculus [2] = experiment: Activity was evaluated in C57BL/10 mice by Morris water Maze test and mean latency for TRH was reported at 0.03 mg/Kg i.p. dosage.; procedure, shortened: as §1
Mus musculus [3] = experiment: Activity was evaluated in C57BL/10 mice by Morris water Maze test and mean latency for TRH was reported at 0.001 mg/Kg i.p. dosage.; procedure, shortened: as §1
Mus musculus [4] = experiment: Activity was evaluated in C57BL/10 mice by Morris water Maze test and mean latency for TRH was reported at 0.01 mg/Kg i.p. dosage.; procedure, shortened: as §1
Mus musculus [5] = experiment: Activity was evaluated in C57BL/10 mice by Morris water Maze test and mean latency for TRH was reported at 0.3 mg/Kg i.p. dosage.; procedure, shortened: as §1
Mus musculus [6] = experiment: Activity was evaluated in C57BL/10 mice by Morris water Maze test and mean latency for TRH was reported at 1.0 mg/Kg i.p. dosage.; procedure, shortened: as §1
Mus musculus [7] = experiment: Activity was evaluated in C57BL/10 mice by Morris water Maze test and mean latency for TRH was reported at 0.003 mg/Kg i.p. dosage.; procedure, shortened: as §1
Mus musculus [8] = experiment: Activity was evaluated in C57BL/10 mice by Morris water Maze test and mean latency for TRH was reported at 10.0 mg/Kg i.p. dosage.; procedure, shortened: as §1
Mus musculus [9] = experiment: Activity was evaluated in C57BL/10 mice by Morris water Maze test and mean latency for TRH was reported at 3.0 mg/Kg i.p. dosage.; procedure, shortened: as §1
Mus musculus [10] = experiment: Activity was evaluated in C57BL/10 mice by Morris water Maze test and mean latency for TRH was reported at 0.1 mg/Kg p.o. dosage.
Procedure, shortened: (§2)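 Spatial water-maze task in male C57BL/10 mice (17–21 g, group-housed, ad libitum food and water). Oral dosing (saline or 5% acacia vehicle, 10 mL/kg) 30 min before four trials locating a submerged platform. Latency recorded per trial; the mean total over the four trials was the animal's score, reported as mean ± SEM. Vehicle controls included. Groups compared with vehicle by one-way ANOVA and Dunnett t-test (p < 0.05).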

Mus musculus [11] = experiment: Activity was evaluated in C57BL/10 mice by Morris water Maze test and mean latency for TRH was reported at 0.003 mg/Kg p.o. dosage.; procedure, shortened: as §2
Mus musculus [12] = experiment: Activity was evaluated in C57BL/10 mice by Morris water Maze test and mean latency for TRH was reported at 0.03 mg/Kg p.o. dosage.; procedure, shortened: as §2
Mus musculus [13] = experiment: Activity was evaluated in C57BL/10 mice by Morris water Maze test and mean latency for TRH was reported at 0.01 mg/Kg p.o. dosage.; procedure, shortened: as §2
Mus musculus [14] = experiment: Activity was evaluated in C57BL/10 mice by Morris water Maze test and mean latency for TRH was reported at 0.3 mg/Kg p.o. dosage.; procedure, shortened: as §2
Mus musculus [15] = experiment: Activity was evaluated in C57BL/10 mice by Morris water Maze test and mean latency for TRH was reported at 3 mg/Kg i.p. dosage.; procedure, shortened: as §1
Mus musculus [16] = experiment: Activity was evaluated in C57BL/10 mice by Morris water Maze test and mean latency for TRH was reported at 0.0003 mg/Kg i.p. dosage.; procedure, shortened: as §1
Mus musculus [17] = experiment: Activity was evaluated in C57BL/10 mice by Morris water Maze test and mean latency for TRH was reported at 0.0003 mg/Kg p.o. dosage.; procedure, shortened: as §2
Mus musculus [18] = experiment: Activity was evaluated in C57BL/10 mice by Morris water Maze test and mean latency for TRH was reported at 0.00003 mg/Kg p.o. dosage.; procedure, shortened: as §2
Mus musculus [19] = experiment: Activity was evaluated in C57BL/10 mice by Morris water Maze test and mean latency for TRH was reported at 0.00003 mg/Kg i.p. dosage.; procedure, shortened: as §1
Mus musculus [20] = experiment: Activity was evaluated in C57BL/10 mice by Morris water Maze test and mean latency for TRH was reported at 3 mg/Kg p.o. dosage.; procedure, shortened: as §2

Row | Compound | Mean latency (Mus musculus [1]) [s] | Mean latency (Mus musculus [2]) [s] | Mean latency (Mus musculus [3]) [s] | Mean latency (Mus musculus [4]) [s] | Mean latency (Mus musculus [5]) [s] | Mean latency (Mus musculus [6]) [s] | Mean latency (Mus musculus [7]) [s] | Mean latency (Mus musculus [11]) [s] | Mean latency (Mus musculus [12]) [s] | further results
1 | NC(=O)[C@@H]1CCCN1C(=O)[C@H](Cc1c[nH]cn1)NC(=O)[C@@H]1CCC(=O)N1 [PROTIRELIN] | 25.76 | 32.69 | 50.59 | 37.97 | 20.85 | 28.87 | 43.08 |  |  | Mean latency (Mus musculus [8]): 46 s; Mean latency (Mus musculus [9]): 33.57 s
2 | C[C@H]1C[C@@H](CC(N)=O)C[C@@H](C[C@@H]2CCC(=O)N2Cc2ccccc2)C1 | 26.87 | 26.49 | 47.48 | 22.15 |  |  | 36.26 | 42.2 | 32.87 | Mean latency (Mus musculus [10]): 24.55 s; Mean latency (Mus musculus [13]): 35.88 s; Mean latency (Mus musculus [14]): 46.53 s
3 | C[C@H]1C[C@@H](CC(N)=O)C[C@@H](C[C@@H]2CCC(=O)N2)C1 | 30.08 | 37.86 |  | 42.77 | 43.13 |  |  |  |  | 
4 | NC(=O)C[C@@H]1C[C@H](Cc2c[nH]cn2)C[C@H](C[C@@H]2CCC(=O)N2Cc2ccccc2)C1 |  | 15.65 |  |  | 17.62 |  | 22.24 | 35.23 | 21.1 | Mean latency (Mus musculus [15]): 31.62 s; Mean latency (Mus musculus [16]): 33.29 s; Mean latency (Mus musculus [17]): 30.9 s; Mean latency (Mus musculus [18]): 46.67 s; Mean latency (Mus musculus [19]): 62.15 s
5 | NC(=O)C[C@@H]1C[C@H](Cc2c[nH]cn2)C[C@H](C[C@@H]2CCC(=O)N2)C1 | 45.06 |  | 47.62 | 38.72 |  | 25.23 |  |  |  | 
6 | NC(=O)C[C@@H]1C[C@@H](Cc2c[nH]cn2)C[C@H](C[C@@H]2CCC(=O)N2)C1 | 46.09 |  |  | 57.12 |  | 24.19 |  |  |  | 
7 | NC(=O)C[C@@H]1C[C@@H](Cc2c[nH]cn2)C[C@H](C[C@@H]2CCC(=O)N2Cc2ccccc2)C1 |  |  |  |  |  |  |  | 37.01 | 28.87 | Mean latency (Mus musculus [20]): 43.72 s; Mean latency (Mus musculus [17]): 42.81 s; Mean latency (Mus musculus [18]): 51.7 s; Mean latency (Mus musculus [14]): 27.59 s
